Results: ChEMBL document CHEMBL4041497, “Isolation of Phorbol Esters from Euphorbia grandicornis and Evaluation of Protein Kinase C- and Human Platelet-Activating Effects of Euphorbiaceae Diterpenes” (J Nat Prod, 2016)
Active and inactive are the calls of the source. No cut-off for these calls is given here.

Key:
[1] = molecular target: T1, Protein kinase C (PKC) (Homo sapiens) (UniProt O94806+P41743+P17252+P05129+Q05655+P05771+Q05513+Q02156+P24723+Q15139+Q04759); assay: Activation of PKC in human platelet assessed as induction of platelet aggregation at 10 uM measured within 15 mins by tribidimetric method
In short: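 Washed human platelets in Tyrode's solution (2 mM Ca2+, 11.1 mM glucose, 3.5 mg/mL BSA) at 3 × 10^8 platelets/mL, prewarmed 3 min at 37 °C, then given compound or DMSO vehicle with fast shaking (20 Hz) at 37 °C. Aggregation read turbidimetrically as maximal rise in light transmission at 450 nm within 15 min. Means ± SEM, n = 3.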

[2] = molecular target: T1, Protein kinase C (PKC) (Homo sapiens); assay: Activation of PKC in human platelet assessed as phosphorylation of p38 at 0.1 uM measured after 10 mins by Western blot analysis
In short: (§1)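 Washed human platelets were prewarmed 3 min at 37 °C and exposed to compound for 10 min. They were lysed directly in 2× SDS sample buffer and boiled 5 min, then run on SDS-PAGE. Immunoblots used phospho-specific antibodies (phospho-Ser PKC substrate, p-Akt Ser308, p-ERK, p-p38, p-VASP, p-PKD, p-MARCKS) with HRP anti-rabbit and chemiluminescence. GAPDH served as loading control.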

[3] = molecular target: T1, Protein kinase C (PKC) (Homo sapiens); assay: Activation of PKC in human platelet assessed as reduction in phosphorylation of VASP at 0.1 uM in presence of PKCalpha/beta inhibitor Go6976 measured after 10 mins by Western blot analysis
In short: (§2)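 Human platelets were pretreated 1 min with Go6976 1 μM or DMSO vehicle, then stimulated with compound. Lysates were made in 2× SDS sample buffer and boiled, then run on SDS-PAGE and nitrocellulose blots. Probes were phospho-specific antibodies (PKC substrates, Akt Ser308, MARCKS, VASP, p38) with chemiluminescent detection. GAPDH was the loading control.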

[4] = molecular target: T1, Protein kinase C (PKC) (Homo sapiens); assay: Activation of PKC in human platelet assessed as reduction in phosphorylation of PKC substrates at 0.1 uM in presence of PKCalpha/beta inhibitor Go6976 measured after 10 mins by Western blot analysis; in short: as §2
[5] = molecular target: T1, Protein kinase C (PKC) (Homo sapiens); assay: Activation of PKC in human platelet assessed as reduction in phosphorylation of AKT at ser-308 at 0.1 uM in presence of PKCalpha/beta inhibitor Go6976 measured after 10 mins by Western blot analysis; in short: as §2
[6] = molecular target: T1, Protein kinase C (PKC) (Homo sapiens); assay: Activation of PKC in human platelet assessed as phosphorylation of VASP at 0.1 uM measured after 10 mins by Western blot analysis; in short: as §1
[7] = molecular target: Protein kinase C theta type (Homo sapiens) (UniProt Q04759); assay: Induction of PKC-theta translocation from cytosol to plasma membrane in human platelet at 0.1 uM measured after 1 min by Western blot analysis
Protein kinase C theta type (Homo sapiens), sequence (Q04759 whole entry, looked up): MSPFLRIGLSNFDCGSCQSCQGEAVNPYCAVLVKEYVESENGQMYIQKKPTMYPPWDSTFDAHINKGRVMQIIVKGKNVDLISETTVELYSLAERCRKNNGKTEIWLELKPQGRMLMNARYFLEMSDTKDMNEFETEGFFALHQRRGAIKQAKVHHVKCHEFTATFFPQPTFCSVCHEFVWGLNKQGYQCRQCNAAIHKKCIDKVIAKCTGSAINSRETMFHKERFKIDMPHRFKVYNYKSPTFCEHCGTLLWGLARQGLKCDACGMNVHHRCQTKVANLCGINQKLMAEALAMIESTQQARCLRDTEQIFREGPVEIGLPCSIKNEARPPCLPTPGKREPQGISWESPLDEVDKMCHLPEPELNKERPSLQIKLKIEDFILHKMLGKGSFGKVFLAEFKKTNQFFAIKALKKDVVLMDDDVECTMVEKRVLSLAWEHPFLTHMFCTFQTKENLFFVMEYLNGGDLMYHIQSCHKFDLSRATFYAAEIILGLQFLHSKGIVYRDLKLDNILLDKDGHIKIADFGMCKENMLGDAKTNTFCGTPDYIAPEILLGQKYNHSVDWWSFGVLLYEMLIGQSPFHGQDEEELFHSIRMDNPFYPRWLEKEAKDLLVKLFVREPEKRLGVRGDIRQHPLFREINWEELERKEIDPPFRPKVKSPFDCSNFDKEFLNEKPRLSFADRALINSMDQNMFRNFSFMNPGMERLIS
In short: (§3)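 Platelets were treated with compound for 1 min, then lysed with 0.1% digitonin (4 °C, 3 min) and spun at 14 000 rpm for 10 min; the supernatant was the cytosol. The pellet was extracted with 1% Triton X-100 and respun; that supernatant was the membrane fraction. Both fractions were immunoblotted for PKC-α, -β, -δ and -θ.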

[8] = molecular target: T1, Protein kinase C (PKC) (Homo sapiens); assay: Activation of PKC in human platelet assessed as increase in platelet secretion by measuring ATP release at 0.1 uM in presence of PKC inhibitor GF109203X measured after 5 mins by luciferin-luciferase assay
In short: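 Washed human platelets at 3 × 10^8/mL in Tyrode's with Ca2+ 2 mM, glucose 11.1 mM and BSA 3.5 mg/mL. Prewarmed 3 min at 37 °C, then preincubated 3 min with GF109203X 1 μM before compound. After 5 min at 37 °C, spun at 4 °C; supernatant ATP measured by luciferin–luciferase bioluminescence. Means ± SEM, n = 3.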

[9] = molecular target: T1, Protein kinase C (PKC) (Homo sapiens); assay: Activation of PKC in human platelet assessed as phosphorylation of ERK at 0.1 uM measured after 10 mins by Western blot analysis; in short: as §1
[10] = molecular target: Protein kinase C delta type (Homo sapiens) (UniProt Q05655); assay: Induction of PKC-delta translocation from cytosol to plasma membrane in human platelet at 0.1 uM measured after 1 min by Western blot analysis; in short: as §3
Protein kinase C delta type (Homo sapiens), sequence (Q05655 whole entry, looked up): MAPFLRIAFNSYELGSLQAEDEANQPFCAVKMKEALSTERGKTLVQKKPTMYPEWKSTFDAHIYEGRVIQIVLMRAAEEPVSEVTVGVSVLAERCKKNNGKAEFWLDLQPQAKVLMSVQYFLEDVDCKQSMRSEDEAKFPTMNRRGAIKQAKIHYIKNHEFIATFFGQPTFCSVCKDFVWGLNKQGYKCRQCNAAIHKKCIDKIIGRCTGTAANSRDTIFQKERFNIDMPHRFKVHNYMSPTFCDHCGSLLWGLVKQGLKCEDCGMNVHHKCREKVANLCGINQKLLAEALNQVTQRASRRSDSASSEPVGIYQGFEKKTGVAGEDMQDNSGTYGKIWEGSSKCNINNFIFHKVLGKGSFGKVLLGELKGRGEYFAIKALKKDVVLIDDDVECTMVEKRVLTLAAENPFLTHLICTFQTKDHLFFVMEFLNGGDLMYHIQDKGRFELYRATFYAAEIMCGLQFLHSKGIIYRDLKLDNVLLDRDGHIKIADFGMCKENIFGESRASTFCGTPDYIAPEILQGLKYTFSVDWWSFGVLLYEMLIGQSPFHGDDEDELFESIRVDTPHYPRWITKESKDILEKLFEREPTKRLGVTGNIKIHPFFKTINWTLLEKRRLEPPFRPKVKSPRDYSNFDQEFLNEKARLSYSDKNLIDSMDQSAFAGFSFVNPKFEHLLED

[11] = molecular target: T1, Protein kinase C (PKC) (Homo sapiens); assay: Activation of PKC in human platelet assessed as reduction in phosphorylation of MARCK at 0.1 uM in presence of PKCalpha/beta inhibitor Go6976 measured after 10 mins by Western blot analysis; in short: as §2
[12] = molecular target: T1, Protein kinase C (PKC) (Homo sapiens); assay: Activation of PKC in human platelet assessed as increase in platelet secretion by measuring ATP release at 0.1 uM in presence of PKCalpha/beta inhibitor Go6976 measured after 5 mins by luciferin-luciferase assay
In short: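 Washed human platelets at 3 × 10^8/mL in Tyrode's with Ca2+ 2 mM, glucose 11.1 mM and BSA 3.5 mg/mL. Pretreated 1 min with Go6976 1 μM or DMSO vehicle, then compound added. After 5 min at 37 °C, centrifuged at 4 °C; supernatant ATP quantified by luciferin–luciferase assay. Means ± SEM, n = 3.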

[13] = molecular target: T1, Protein kinase C (PKC) (Homo sapiens); assay: Activation of PKC in human platelet assessed as phosphorylation of PKC substrates at 0.1 uM measured after 10 mins by Western blot analysis; in short: as §1
[14] = molecular target: T1, Protein kinase C (PKC) (Homo sapiens); assay: Activation of PKC in human platelet assessed as reduction in phosphorylation of p38 at 0.1 in presence of PKCalpha/beta inhibitor Go6976 measured after 10 mins by Western blot analysis; in short: as §2
[15] = molecular target: T1, Protein kinase C (PKC) (Homo sapiens); assay: Activation of PKC in human platelet assessed as phosphorylation of AKT at ser-308 at 0.1 uM measured after 10 mins by Western blot analysis; in short: as §1
[16] = molecular target: T1, Protein kinase C (PKC) (Homo sapiens); assay: Activation of PKC in human platelet assessed as phosphorylation of MARCK at 0.1 uM measured after 10 mins by Western blot analysis; in short: as §1
[17] = molecular target: T1, Protein kinase C (PKC) (Homo sapiens); assay: Activation of PKC in human platelet assessed as increase in platelet secretion by measuring ATP release at 0.1 uM measured after 5 mins by luciferin-luciferase assay
In short: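 Tyrode's-suspended washed human platelets (3 × 10^8/mL; Ca2+ 2 mM, glucose 11.1 mM, BSA 3.5 mg/mL). Prewarmed 3 min at 37 °C, then incubated 5 min at 37 °C with compound or DMSO vehicle. Spun 1 min at 4 °C; released ATP in supernatant read by luciferin–luciferase reaction. Means ± SEM, n = 3.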

[18] = molecular target: T1, Protein kinase C (PKC) (Homo sapiens); assay: Activation of PKC in human platelet assessed as phosphorylation of PKD at 0.1 uM measured after 10 mins by Western blot analysis; in short: as §1
[19] = molecular target: Protein kinase C beta type (Homo sapiens) (UniProt P05771); assay: Induction of PKC-beta1 translocation from cytosol to plasma membrane in human platelet at 0.1 uM measured after 1 min by Western blot analysis; in short: as §3
Protein kinase C beta type (Homo sapiens), sequence (P05771 2-671 limits assumed): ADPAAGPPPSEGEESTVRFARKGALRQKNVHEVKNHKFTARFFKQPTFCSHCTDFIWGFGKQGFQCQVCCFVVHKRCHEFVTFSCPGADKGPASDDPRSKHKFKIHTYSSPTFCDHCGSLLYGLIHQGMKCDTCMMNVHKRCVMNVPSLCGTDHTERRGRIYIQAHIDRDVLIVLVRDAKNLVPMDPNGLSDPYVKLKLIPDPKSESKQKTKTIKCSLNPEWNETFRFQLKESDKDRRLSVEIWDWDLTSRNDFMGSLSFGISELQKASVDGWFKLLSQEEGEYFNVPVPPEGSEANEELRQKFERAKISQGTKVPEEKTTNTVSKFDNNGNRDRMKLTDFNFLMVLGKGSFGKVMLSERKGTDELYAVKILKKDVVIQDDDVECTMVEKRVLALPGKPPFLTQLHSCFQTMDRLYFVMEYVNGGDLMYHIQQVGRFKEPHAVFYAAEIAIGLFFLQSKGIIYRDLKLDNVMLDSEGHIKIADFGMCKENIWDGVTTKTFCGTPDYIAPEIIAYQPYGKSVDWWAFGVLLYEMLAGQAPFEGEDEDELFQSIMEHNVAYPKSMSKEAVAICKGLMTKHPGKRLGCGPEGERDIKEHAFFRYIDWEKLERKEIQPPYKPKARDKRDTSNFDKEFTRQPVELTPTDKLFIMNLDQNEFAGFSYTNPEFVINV

[20] = molecular target: Protein kinase C alpha type (Homo sapiens) (UniProt P17252); assay: Induction of PKC-alpha translocation from cytosol to plasma membrane in human platelet at 0.1 uM measured after 1 min by Western blot analysis; in short: as §3
Protein kinase C (PKC) = assay: Activation of PKC in human platelet assessed as induction of platelet aggregation measured within 15 mins by tribidimetric method

For `CC(=O)O[C@@H]1[C@H]2[C@@H](OC(=O)c3ccccc3)[C@@H](C)C[C@]2(OC(C)=O)[C@@H](OC(C)=O)[C@]2(C)OC[C@]13C(=O)C=C[C@H](C(C)(C)OC(C)=O)[C@@H]23`, the Activity [1] was “inactive”.

In the case of `C=C1[C@H](OC(C)=O)CC(=O)C(C)(C)/C=C/[C@@H](C)C(=O)[C@@]2(OC(C)=O)C[C@@](C)(OC(C)=O)[C@H](OC(C)=O)[C@@H]2[C@H]1OC(C)=O`, the Activity [1] was “inactive”.

`CCCCCCCCCCCCCC(=O)O[C@@H]1[C@@H](C)[C@@]2(O)[C@@H](C=C(CO)C[C@]3(O)C(=O)C(C)=C[C@@H]23)[C@@H]2C(C)(C)[C@]12OC(C)=O` was tested, and the Activity [2] was “Active”, the Activity [3] was “inactive” and the Activity [4] was “inactive”. For the same compound, the Activity [5] was “inactive”, the Activity [6] was “Active” and the Activity [7] was “Active”. The Activity [8] was “inactive”, the Activity [9] was “Active” and the Activity [10] was “Active”. For the same compound, the Activity [11] was “inactive”, the Activity [12] was “inactive” and the Activity [13] was “Active”. The Activity [14] was “inactive”, the Activity [15] was “Active” and the Activity [16] was “Active”. For the same compound, the Activity [17] was “Active”, the Activity [18] was “Active” and the Activity [19] was “Active”. The Activity [20] was “Active”.

`C/C=C(/C)C(=O)OC[C@]1(C)[C@H]2[C@@H]3C=C(COC(C)=O)C[C@]4(O)C(=O)C(C)=C[C@H]4[C@@]3(O)[C@H](C)C[C@]21OC(=O)C(C)C` showed an EC50 (Protein kinase C (PKC)) of 6.08 µM.

For `C/C=C(/C)C(=O)O[C@H]1C(C)=C[C@]23C(=O)[C@@H](C=C(CO)[C@@H](O)[C@]12O)[C@H]1[C@@H](C[C@H]3C)C1(C)C` [INGENOL MEBUTATE], the Activity [2] was “Active”, the Activity [6] was “Active” and the EC50 (Protein kinase C (PKC)) was 0.0725 µM. For the same compound, the Activity [9] was “Active”, the Activity [10] was “Active” and the Activity [13] was “Active”. The Activity [15] was “Active”, the Activity [16] was “Active” and the Activity [17] was “Active”. The Activity [18] was “Active”, the Activity [19] was “Active” and the Activity [20] was “Active”.

`C/C=C(/C)C(=O)O[C@H]1C(C)=C[C@]23C(=O)[C@@H](C=C(C)[C@@H](O)[C@]12O)[C@H]1[C@@H](C[C@H]3C)C1(C)C` was tested, and the EC50 (Protein kinase C (PKC)) was 5.04 µM.

With `C=C1[C@H](OC(C)=O)CC(=O)C(C)(C)/C=C/[C@@H](C)C(=O)[C@@]2(OC(C)=O)C[C@@](C)(OC(=O)c3ccccc3)[C@H](OC(C)=O)[C@@H]2[C@H]1OC(C)=O` the Activity [1] was “inactive”.
